Test results reported in PubChem BioAssay AID2372 (NMMLSC, 2010).

Biological target: Cell division control protein 42 homolog (Homo sapiens) (UniProt P60953)
Experiment: compound effect on Cdc42 GTP saturation binding, late-stage follow-up, mechanism study for Ras-family GTPase inhibitor project, biochemical, nucleotide-depleted protein, Mg buffer, varying GTP (AID 2372)
Details: GST-Cdc42 beads, BODIPY-GTP binding, flow cytometry
How it was run: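 incubation = EDTA depletion 20 min at 30 °C, compound pre-incubation 2 min | material = GST-Cdc42 bound to glutathione beads, depleted of nucleotide | quantity = 4 µM GST-Cdc42 for bead loading | medium = buffer with 1 mM MgCl2, after 10 mM EDTA stripping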

Cell division control protein 42 homolog (Homo sapiens), sequence (P60953 whole entry, looked up): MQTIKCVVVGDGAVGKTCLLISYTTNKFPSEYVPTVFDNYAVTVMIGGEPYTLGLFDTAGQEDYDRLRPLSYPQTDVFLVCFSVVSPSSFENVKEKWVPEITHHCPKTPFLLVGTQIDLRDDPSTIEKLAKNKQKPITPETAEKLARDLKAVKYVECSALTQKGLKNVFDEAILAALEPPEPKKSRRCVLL

**Q.** For `COc1ccc(C2CC(c3ccccc3)=NN2c2ccc(S(N)(=O)=O)cc2)cc1` (configuration not stated), which Bmax with compound (at 10 µM, stronger effect = lower value) is on record?
**A.** Its Bmax with compound is 1540.

**Q.** What about the Kd of GTP with compound (measured here: GTP affinity with 10 uM compound) of the same molecule?
**A.** The Kd of GTP with compound was 7.16 nM.
